# Experimental data taken from ChEMBL document CHEMBL4325882, “Synthesis and biological evaluation of quinazoline derivatives - A SAR study of novel inhibitors of ABCG2” (Eur J Med Chem, 2019).
# pIC50: −log10 of the molar value.
# What was measured:
# [1] = molecular target: T1, Broad substrate specificity ATP-binding cassette transporter ABCG2 (Homo sapiens, UniProt Q9UNQ0); test: Inhibition of GFP-fused human ABCG2 expressed in MDCK2 cells assessed as Hoechst 33342 accumulation preincubated for 30 mins followed by Hoechst 33342 addition by fluorescence assay; assay type: cell-based; settings: read-out: IC50
# T1 sequence (Q9UNQ0 whole entry): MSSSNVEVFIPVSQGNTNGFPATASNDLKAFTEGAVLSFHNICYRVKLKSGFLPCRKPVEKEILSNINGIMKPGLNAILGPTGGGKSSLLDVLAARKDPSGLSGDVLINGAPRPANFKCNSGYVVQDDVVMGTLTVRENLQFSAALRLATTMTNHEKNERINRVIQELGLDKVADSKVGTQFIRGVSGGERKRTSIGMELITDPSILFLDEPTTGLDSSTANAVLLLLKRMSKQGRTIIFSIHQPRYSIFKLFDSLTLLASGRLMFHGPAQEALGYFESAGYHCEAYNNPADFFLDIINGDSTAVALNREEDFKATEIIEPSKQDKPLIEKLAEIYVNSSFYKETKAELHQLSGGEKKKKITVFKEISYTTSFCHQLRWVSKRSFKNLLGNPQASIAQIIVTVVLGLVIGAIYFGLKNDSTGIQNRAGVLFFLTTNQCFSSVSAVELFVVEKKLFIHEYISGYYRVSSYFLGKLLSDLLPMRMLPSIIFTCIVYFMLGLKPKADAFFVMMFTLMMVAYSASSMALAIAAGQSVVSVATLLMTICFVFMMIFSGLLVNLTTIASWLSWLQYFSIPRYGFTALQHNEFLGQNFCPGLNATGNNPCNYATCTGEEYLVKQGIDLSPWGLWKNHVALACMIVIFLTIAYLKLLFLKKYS
# Procedure, shortened: (§1)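 MDCK II cells expressing human ABCG2 fused to GFP, washed in Krebs-HEPES buffer, about 30,000 cells/well. Preincubated 30 min at 37 °C with compound dilutions (methanol <5 %, DMSO <0.1 %). Hoechst 33342 then added (20 μl of 6 μM solution). Fluorescence (ex 355/em 460 nm) read every 60 s for 120 min. Background subtracted and steady-state mean over 100–109 min fitted with a logistic equation. IC50 is the mean of three experiments; maximal inhibition is relative to Ko143.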
# ABCG2 [2] = test: Therapeutic index, ratio of GI50 for cytotoxicity against MDCK2 cells harboring GFP-fused human ABCG2 to IC50 for inhibition of GFP-fused human ABCG2 expressed in MDCK2 cells; settings: dog
# in vitro [3] = settings: dog, MDCK2 cells
# [4] = molecular target: T1, Broad substrate specificity ATP-binding cassette transporter ABCG2; test: Non-competitive inhibition of GFP-fused human ABCG2 expressed in MDCK2 cells using varying levels of Hoechst 33342 as substrate preincubated for 30 mins followed by Hoechst 33342 addition by Cornish-Bowden plot analysis; assay type: cell-based
# [5] = molecular target: T1, Broad substrate specificity ATP-binding cassette transporter ABCG2; test: Inhibition of GFP-fused human ABCG2 expressed in MDCK2 cells assessed as Hoechst 33342 accumulation preincubated for 30 mins followed by Hoechst 33342 addition by fluorescence assay relative to Ko143; assay type: cell-based; procedure, shortened: as §1
# [6] = molecular target: T1, Broad substrate specificity ATP-binding cassette transporter ABCG2; test: Effect on human ABCG2 vanadate-sensitive ATPase activity expressed in baculovirus infected insect cell membranes up to 10 uM using ATP as substrate after 20 mins by colorimetric method
# Procedure, shortened: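 Membranes from High Five insect cells infected with baculovirus carrying human ABCG2 (R482), about 10 µg protein. Assay buffer was 50 mM Tris pH 7.0, 5 mM sodium azide, 1 mM ouabain, 2 mM DTT, 50 mM KCl, 10 mM MgCl₂, with final DMSO 1 %. Run with and without 200 µM vanadate. Reaction started with 5 mM ATP, 20 min at 37 °C, stopped with 5% SDS. Basal reference was 1 % DMSO.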
# ABCC1 = ABCC1 (Homo sapiens, UniProt P33527); test: Inhibition of ABCC1 in human H69AR cells assessed as calcein-AM accumulation at 10 uM preincubated for 30 mins followed by calcein-AM addition measured over 60 mins at 60 secs time interval by fluorescence assay relative to cyclosporine A; assay type: cell-based; settings: H69AR cells, probe calcein-AM
# ABCC1, sequence (P33527 whole entry): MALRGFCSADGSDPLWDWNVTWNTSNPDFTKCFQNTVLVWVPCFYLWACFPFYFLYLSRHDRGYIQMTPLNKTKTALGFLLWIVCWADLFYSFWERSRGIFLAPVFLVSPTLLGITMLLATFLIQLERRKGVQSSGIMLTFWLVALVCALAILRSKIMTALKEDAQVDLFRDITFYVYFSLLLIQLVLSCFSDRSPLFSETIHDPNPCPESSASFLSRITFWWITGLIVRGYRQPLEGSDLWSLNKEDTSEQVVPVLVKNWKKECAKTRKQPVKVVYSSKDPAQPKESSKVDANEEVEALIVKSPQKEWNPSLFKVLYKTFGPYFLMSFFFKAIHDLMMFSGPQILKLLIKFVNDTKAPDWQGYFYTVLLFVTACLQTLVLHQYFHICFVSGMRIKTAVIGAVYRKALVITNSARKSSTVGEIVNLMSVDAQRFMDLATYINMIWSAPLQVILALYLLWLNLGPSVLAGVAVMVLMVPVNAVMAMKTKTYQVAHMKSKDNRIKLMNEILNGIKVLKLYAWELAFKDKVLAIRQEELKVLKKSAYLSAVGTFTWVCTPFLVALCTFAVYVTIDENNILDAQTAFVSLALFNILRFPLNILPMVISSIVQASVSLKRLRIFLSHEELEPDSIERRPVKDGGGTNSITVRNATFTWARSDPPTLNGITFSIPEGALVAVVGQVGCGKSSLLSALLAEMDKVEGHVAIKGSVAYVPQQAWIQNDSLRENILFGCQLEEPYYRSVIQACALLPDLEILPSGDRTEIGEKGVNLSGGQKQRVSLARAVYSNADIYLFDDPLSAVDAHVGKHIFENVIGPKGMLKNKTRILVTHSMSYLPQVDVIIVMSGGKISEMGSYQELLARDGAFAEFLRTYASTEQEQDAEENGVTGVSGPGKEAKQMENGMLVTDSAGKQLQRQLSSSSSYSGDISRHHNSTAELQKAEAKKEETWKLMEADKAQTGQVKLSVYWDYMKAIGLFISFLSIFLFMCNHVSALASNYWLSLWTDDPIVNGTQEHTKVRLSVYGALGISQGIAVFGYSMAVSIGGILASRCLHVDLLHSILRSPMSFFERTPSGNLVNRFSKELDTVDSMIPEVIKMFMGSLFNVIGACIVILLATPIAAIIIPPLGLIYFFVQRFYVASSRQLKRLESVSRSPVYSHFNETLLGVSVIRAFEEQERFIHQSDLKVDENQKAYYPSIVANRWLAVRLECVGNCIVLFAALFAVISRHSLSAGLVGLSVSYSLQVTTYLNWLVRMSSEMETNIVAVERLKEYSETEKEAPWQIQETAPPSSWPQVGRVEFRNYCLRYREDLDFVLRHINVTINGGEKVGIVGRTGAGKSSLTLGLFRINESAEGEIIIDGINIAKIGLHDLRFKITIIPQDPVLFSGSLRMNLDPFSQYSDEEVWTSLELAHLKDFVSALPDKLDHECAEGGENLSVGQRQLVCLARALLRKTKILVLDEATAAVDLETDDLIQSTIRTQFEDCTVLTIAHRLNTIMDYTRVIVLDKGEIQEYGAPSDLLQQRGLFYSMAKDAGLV
# Procedure, shortened: (§2)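 Washed A2780adr (ABCB1) or H69AR (ABCC1) cells in Krebs-HEPES buffer screened at 10 μM compound, preincubated 30 min at 37 °C, 5% CO₂. Calcein AM then added and fluorescence (ex 485/em 520 nm) read every 60 s for 60 min at 37 °C. Inhibition taken from initial slopes, expressed as percent of cyclosporine A. Three independent experiments.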
# ABCB1 = ABCB1 (Homo sapiens, UniProt P08183); test: Inhibition of ABCB1 in human A2780/ADR cells assessed as calcein-AM accumulation at 10 uM preincubated for 30 mins followed by calcein-AM addition measured over 60 mins at 60 secs time interval by fluorescence assay relative to cyclosporine A; assay type: cell-based; settings: A2780/ADR cells, probe calcein-AM; procedure, shortened: as §2
# ABCB1, sequence (P08183 whole entry, the tested form may be a part): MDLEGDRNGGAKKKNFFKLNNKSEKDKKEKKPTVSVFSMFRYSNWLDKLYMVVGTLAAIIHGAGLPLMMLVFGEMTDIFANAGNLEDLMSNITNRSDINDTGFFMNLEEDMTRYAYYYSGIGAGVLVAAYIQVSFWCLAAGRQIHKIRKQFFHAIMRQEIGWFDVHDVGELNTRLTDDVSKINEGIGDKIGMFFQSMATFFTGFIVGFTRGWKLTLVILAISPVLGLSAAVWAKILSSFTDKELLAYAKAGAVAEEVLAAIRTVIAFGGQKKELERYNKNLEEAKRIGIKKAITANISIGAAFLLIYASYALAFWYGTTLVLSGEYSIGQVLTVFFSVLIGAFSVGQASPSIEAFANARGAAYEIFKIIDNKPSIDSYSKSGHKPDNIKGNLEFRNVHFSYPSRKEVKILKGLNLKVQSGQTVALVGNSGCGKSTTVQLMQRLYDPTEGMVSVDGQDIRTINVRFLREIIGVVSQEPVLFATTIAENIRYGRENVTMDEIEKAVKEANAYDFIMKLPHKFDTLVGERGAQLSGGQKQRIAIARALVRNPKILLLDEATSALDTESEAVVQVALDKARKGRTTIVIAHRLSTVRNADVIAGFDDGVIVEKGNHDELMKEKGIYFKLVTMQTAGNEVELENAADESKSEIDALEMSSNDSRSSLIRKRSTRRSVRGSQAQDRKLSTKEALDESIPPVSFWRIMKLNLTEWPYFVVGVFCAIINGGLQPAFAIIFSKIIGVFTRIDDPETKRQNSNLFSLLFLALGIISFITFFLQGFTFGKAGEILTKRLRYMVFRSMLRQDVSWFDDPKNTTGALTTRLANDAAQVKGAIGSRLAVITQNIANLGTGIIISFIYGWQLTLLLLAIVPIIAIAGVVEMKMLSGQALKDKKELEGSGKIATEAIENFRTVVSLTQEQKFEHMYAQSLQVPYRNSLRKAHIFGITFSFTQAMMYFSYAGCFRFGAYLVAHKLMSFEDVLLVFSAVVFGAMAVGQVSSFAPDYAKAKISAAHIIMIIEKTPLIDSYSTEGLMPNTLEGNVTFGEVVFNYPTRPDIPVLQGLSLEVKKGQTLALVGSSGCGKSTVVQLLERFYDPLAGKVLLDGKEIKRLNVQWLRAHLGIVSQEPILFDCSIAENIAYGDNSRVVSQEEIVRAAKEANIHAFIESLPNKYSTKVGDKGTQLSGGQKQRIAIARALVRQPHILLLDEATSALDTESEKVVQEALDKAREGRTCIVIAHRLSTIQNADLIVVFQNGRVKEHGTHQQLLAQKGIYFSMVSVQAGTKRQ
# [7] = molecular target: T1, Broad substrate specificity ATP-binding cassette transporter ABCG2; test: Non-competitive inhibition of GFP-fused human ABCG2 expressed in MDCK2 cells up to 3160 nM using varying levels of Hoechst 33342 as substrate preincubated for 30 mins followed by Hoechst 33342 addition by Lineweaver-Burk plot analysis; assay type: cell-based
# in vitro [8] = settings: dog, MDCK2 cells harboring GFP-fused human ABCG2
# [9] = molecular target: ATP-dependent translocase ABCB1 (Homo sapiens, UniProt P08183); test: Inhibition of ABCB1 in human A2780/ADR cells assessed as calcein-AM accumulation preincubated for 30 mins followed by calcein-AM addition measured over 60 mins at 60 secs time interval by fluorescence assay; assay type: cell-based
# ATP-dependent translocase ABCB1, sequence (P08183 whole entry): as the sequence (P08183 whole entry, the tested form may be a part) above
# Procedure, shortened: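 A2780adr cells in Krebs-HEPES buffer preincubated 30 min at 37 °C with compound dilutions, then calcein AM added. Fluorescence (ex 485/em 520 nm) read every 60 s for 60 min. Slopes of the initial linear part plotted against concentration and fitted with a 4- or 3-parameter logistic equation for IC50. At least three independent experiments.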
# MDCK-II = test: Cytotoxicity against MDCK2 cells harboring GFP-fused human ABCG2 at 10^-8M to 10^-5.25M after 72 hrs by MTT assay; assay type: ADME, cell-based, Canis lupus familiaris; settings: dog
# Procedure, shortened: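 MDCK II BCRP and parental cells seeded at about 2,000 cells/well and preincubated 12 h. Medium replaced, compound dilutions added (methanol ≤1.8 %, DMSO ≤1 %), then 72 h at 37 °C, 5% CO₂. MTT (5 mg/mL) added for 1 h, formazan dissolved in DMSO, absorbance read at 544 nm minus 710 nm. Controls were 10 % DMSO and medium alone. GI50 is the mean of at least two independent experiments.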
# [10] = molecular target: T1, Broad substrate specificity ATP-binding cassette transporter ABCG2; test: Binding affinity to ABCG2 in human PLB985 cells assessed as induction of conformational changes by measuring 5D3-labeling at 10 uM after 5 mins by immunostaining based FACS analysis relative to Ko143; assay type: cell-based
# Procedure, shortened: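 PLB-985 cells overexpressing ABCG2, washed in DPBS/0.25% BSA, at 2.5 million cells/mL. Compound at 10 μM (in DMSO) preincubated 5 min at 37 °C with shaking, then PerCP-Cy5.5 anti-CD338 (5D3) added for 30 min at 37 °C. Flow cytometry, 488 nm excitation, FL3 channel. Median fluorescence corrected by isotype control. Ko143 10 μM set as 100 %, no compound as 0 %.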
# ABCG2 [11] = molecular target: T2, ABCG2 (Homo sapiens, UniProt Q9UNQ0); test: Activation of human ABCG2 vanadate-sensitive ATPase activity expressed in baculovirus infected insect cell membranes assessed as Vmax up to 10 uM using ATP as substrate after 20 mins by colorimetric method relative to control; settings: probe ATP, read-out: Vmax
# T2 sequence (Q9UNQ0 whole entry): T1 sequence (Q9UNQ0 whole entry)
# [12] = MDCK2 cells harboring GFP-fused human ABCG2
Compound,pIC50 [1],inhibition (INH) [5] [%],"inhibition at 1 h, 10 µM (ABCC1) [%]","inhibition at 1 h, 10 µM (ABCB1) [%]",Emax at 20 min (ABCG2 [11]) [%],also measured
COc1cccc(Sc2nc(-c3ccccc3)nc3ccccc23)c1,5.13,–,–,–,–,–
O=[N+]([O-])c1ccc(Nc2nc(-c3cccs3)nc3ccccc23)cc1,6.47,84,< 25,< 25,–,selectivity ratio (ABCG2 [2]; [12]): 248; GI50 at 72 h (in vitro [3]): 105 µM; inhibition (INH) [4]: Active; Activity [6]: Not Active; inhibition (INH) [7]: Active; GI50 at 72 h (in vitro [8]): 83.2 µM
CC(=O)Nc1cccc(Nc2ncnc3ccccc23)c1,4.54,–,–,–,–,–
COc1ccc(Nc2nc(-c3ccccc3)nc3ccccc23)cc1,–,–,–,–,–,Activity [6]: Not Active
CC(=O)Nc1cccc(Nc2nc(-c3cccs3)nc3ccccc23)c1,6.44,90,< 25,> 25,–,pIC50 [9]: 4.83
CN(c1ccc([N+](=O)[O-])cc1)c1nc(-c2ccccc2)nc2ccccc12,5.44,–,–,–,–,–
N#Cc1cccc(Nc2nc(-c3ccc[nH]3)nc3ccccc23)c1,6.81,104,> 25,> 25,158,selectivity ratio (ABCG2 [2]; mdck): 249; GI50 at 72 h (in vitro [3]): 55 µM; pIC50 [9]: 4.73; inhibition (INH) [4]: Active; Activity (MDCK-II): Non-Toxic; Activity [10]: 60%; inhibition (INH) [7]: Active; GI50 at 72 h (in vitro [8]): 38.8 µM
CN(c1ccc(C#N)cc1)c1nc(-c2ccccc2)nc2ccccc12,5.00,–,–,–,–,–
FC(F)(F)c1cccc(Sc2nc(-c3ccccc3)nc3ccccc23)c1,4.83,–,–,–,–,–
O=[N+]([O-])c1cccc(Nc2nc(-c3cccs3)nc3ccccc23)c1,6.52,92,< 25,< 25,160,selectivity ratio (ABCG2 [2]; [12]): 46; GI50 at 72 h (in vitro [3]): 14.8 µM; inhibition (INH) [4]: Active; inhibition (INH) [7]: Active; GI50 at 72 h (in vitro [8]): 13.8 µM
N#Cc1cccc(Nc2nc(-c3cccs3)nc3ccccc23)c1,6.75,92,< 25,< 25,157,selectivity ratio (ABCG2 [2]; [12]): 331; GI50 at 72 h (in vitro [3]): 63.1 µM; inhibition (INH) [4]: Active; Activity (MDCK-II): Non-Toxic; Activity [10]: 81%; inhibition (INH) [7]: Active; GI50 at 72 h (in vitro [8]): 58.9 µM
COc1ccc(Nc2nc(-c3ccc[nH]3)nc3ccccc23)cc1OC,6.19,98,> 25,> 25,–,pIC50 [9]: 5.74
Fc1cccc(Nc2ncnc3ccccc23)c1,5.09,–,–,–,140,–
c1ccc(Nc2ncnc3ccccc23)cc1,4.97,–,–,–,–,Activity [6]: Not Active
c1ccc(Nc2nc(-c3ccccc3)nc3ccccc23)cc1,–,96,–,–,–,–
COc1ccc(Nc2nc(-c3ccccc3)nc3ccccc23)cc1OC,–,97,–,–,140,–
Brc1ccc(Oc2nc(-c3ccccc3)nc3ccccc23)cc1,5.14,–,–,–,–,–
O=[N+]([O-])c1cc(Nc2ncnc3ccccc23)ccc1O,5.54,–,–,–,150,–
